According to ChEMBL document CHEMBL1158368, “Synthesis of novel 3-(aryl)benzothieno[2,3-c]pyran-1-ones from Sonogashira products and intramolecular cyclization: Antitumoral activity evaluation” (2009):

How the values were obtained:
Format in all cases: functional
MCF7 = assay: Cytotoxicity against human MCF7 cells after 48 hrs by SRB assay; conditions: MCF7, 48 h
Procedure, shortened: (§1)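 Cells were seeded at 1.5 × 10⁵ cells/mL (MCF-7 and SF-268) so growth stayed exponential, attached overnight, then were exposed to compound for 48 h at 37 °C in humidified 5% CO₂. Untreated controls received DMSO vehicle at up to 0.25%. Cells were fixed in situ and stained with SRB; the bound dye was solubilized and read at 492 nm. GI₅₀ (50% inhibition of net growth) came from dose–response curves, run in duplicate.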

CNS cell = assay: Cytotoxicity against human CNS cells after 48 hrs by SRB assay; procedure, shortened: as §1
NCI-H460 = assay: Cytotoxicity against human NCI-H460 cells after 48 hrs by SRB assay; conditions: NCI-H460, 48 h
Procedure, shortened: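 NCI-H460 cells were plated at 0.75 × 10⁴ cells/mL to keep growth exponential, left overnight to attach, and treated for 48 h at 37 °C in humidified 5% CO₂, with DMSO vehicle controls at up to 0.25%. Readout was SRB staining of in-situ-fixed cells, with solubilized dye measured at 492 nm. GI₅₀ (50% net growth inhibition) came from dose–response curves in duplicate.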

SMILES | GI50 (MCF7) | GI50 (CNS cell) | GI50 (NCI-H460)
COC(=O)c1sc2ccccc2c1C#Cc1ccc(OC)cc1 | 90.6 µM | > 150 µM | 103 µM
O=c1oc(-c2ccc(F)cc2)c(I)c2c1sc1ccccc12 | 25.2 µM | 20.7 µM | 35.8 µM
COC(=O)c1sc2cc(OC)ccc2c1C#Cc1ccccc1F | 11.4 µM | 7.2 µM | 10.3 µM
COC(=O)c1sc2cc(OC)ccc2c1C#Cc1ccccc1 | 79.6 µM | 54.9 µM | 42.3 µM
COc1ccc2c(c1)sc1c(=O)oc(-c3ccc(F)cc3)cc12 | 109 µM | 28.9 µM | 118 µM
COC(=O)c1sc2ccccc2c1C#Cc1ccc(F)cc1 | 60.6 µM | 76.1 µM | 56.2 µM
COC(=O)c1sc2ccccc2c1C#Cc1ccccc1 | 71.6 µM | 64.7 µM | 58.9 µM
COc1ccc(-c2oc(=O)c3sc4ccccc4c3c2I)cc1 | > 150 µM | > 150 µM | > 150 µM
COc1ccc2c(c1)sc1c(=O)oc(-c3ccccc3F)c(I)c12 | 11.9 µM | 11.3 µM | 10.9 µM
COc1ccc(-c2cc3c(sc4ccccc43)c(=O)o2)cc1 | > 75 µM | > 75 µM | > 75 µM
COC(=O)c1sc2ccccc2c1C#Cc1ccccc1F | 40.9 µM | 25.7 µM | 30.2 µM
O=c1oc(-c2ccc(F)cc2)cc2c1sc1ccccc12 | > 25 µM | > 25 µM | > 25 µM
COc1ccc2c(c1)sc1c(=O)oc(-c3ccc(F)cc3)c(I)c12 | > 150 µM | > 150 µM | > 150 µM
COc1ccc2c(c1)sc1c(=O)oc(-c3ccccc3)cc12 | > 75 µM | > 75 µM | > 75 µM
COC(=O)c1sc2cc(OC)ccc2c1C#Cc1ccc(F)cc1 | 12.6 µM | 20.9 µM | 10.1 µM
COc1cccc2c1C(=O)c1c(O)c3c(c(O)c1C2=O)C[C@@](O)(C(=O)CO)C[C@@H]3O[C@H]1C[C@H](N)[C@H](O)[C@H](C)O1 [DOXORUBICIN] | 0.0428 µM | 0.094 µM | 0.094 µM
O=c1oc(-c2ccccc2)cc2c1sc1ccccc12 | > 112 µM | > 112 µM | > 112 µM
O=c1oc(-c2ccccc2F)cc2c1sc1ccccc12 | 19.4 µM | 12.4 µM | 15.5 µM
